Source: PubChem (ICCB-Longwood Screening Facility, Harvard Medical School)
LANA-nucl inh: LANA-nucleosome interaction inhibition; FITC-LANA1-23 / chicken nucleosome fluorescence polarization; active compounds read low; z-score (concentration not given with the values); 0.3% of 51,000 active;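 active means both repeat wells score below -2 in polarization z-score versus plate sample wells, excluding overly bright wells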
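Assay system: purified chicken nucleosomes with FITC-labelled LANA N-terminal peptide (1-23) / Probe or stimulus: 50 nM FITC-LANA1-23 probe / Compound dosing: pin-transferred compound, 100 nL / Times: compound with peptide–nucleosome mix 10–45 min at room temperature / Technique: fluorescence polarization, 480 nm excitation, 535 nm parallel and perpendicular emission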
Ab BasE inh: blocks the Acinetobacter baumannii siderophore enzyme BasE. purified BasE, fluorescence polarization binding displacement. inhibition, % (no concentration beside the values). 0.1% of 84,000 active; in the data active means inhibition above about 25%, passing the limit was not always enough
A number is an active result; . = inactive; / = not tested or not shown. Hits are enriched below; roughly 0.3% of the tested compounds scored in any of these assays.

SMILES	LANA-nucl inh	Ab BasE inh
CSc1scc2c1C(=O)/C(=C/N(C)C)CC2	.	36
O=C1CCCC1C1Sc2ccccc2NC1=O (stereo not drawn)	/	.
Cc1cc2c(n1-c1ccc(C(=O)O)cc1)CCCC2	.	31
O=C(O)Cc1nonc1NCn1nnc2ccccc21	.	40
COc1ccc(N=CN(C)C)cc1OC	/	.
Cc1ccccc1Nc1nc(N)nc(CSc2nc(C)c(C)n2CC(C)C)n1	/	.
O=C1NC(=O)/C(=C\c2cn(Cc3ccccc3F)c3ccccc23)N1	/	.
O=C(O)CCc1ccc(-c2ccc(F)cc2)n1CC1CCCO1 (stereo not drawn)	.	.
O=c1ccc2cc3c4c(c2o1)CCCN4CCC3	-5.2	.
COc1ccccc1-n1cnc2cc(NCc3ccncc3)ccc21	.	32
N=c1c2c3c(sc2nc2n1CCCCC2)CCCCC3	.	.
COCCNC(=O)c1cc(Br)c(C)c(C)c1C	-2.4	.
c1ccc2c(c1)nnn2CNCn1nnc2ccccc21	.	.
Cc1nc2sccn2c1Br	.	.
O=C(O)c1ccccc1O	.	.
O=C(N/N=C1\CCS(=O)(=O)c2ccc(F)cc21)c1ccc(O)cc1	/	55
CC1(C)CC(=O)C(C=Nc2cccc(NC3=C(C#N)C(=O)CC(C)(C)C3)c2)=C(O)C1	/	.
C=CCn1c(=O)[nH]c2nc3cc(NC(=O)CC)ccc3nc2c1=O	.	.
Cc1sc2ncn(CC(=O)N(C)Cc3ccccc3)c(=O)c2c1S(=O)(=O)N1CCN(c2ncccn2)CC1	.	.
O=C(N/N=C1/CCS(=O)(=O)c2ccc(F)cc21)c1ccccn1	/	.
C=CCNC(=O)c1ccc2c(c1)NC(=O)C(C)N2 (stereo not drawn)	.	.
Clc1ccc(OCCCc2nc(-c3cccnc3)n[nH]2)c(Cl)c1	/	46
CC1=CC(C)=NC2Nc3c(C)cc(C)cc3C(=N)C12 (stereo not drawn)	-2.2	.
CC(C)c1c(Br)c(=O)oc2c3c4c(cc12)CCCN4CCC3	/	.
O=C(Cn1cncn1)N/N=C/c1cccs1	/	.
SMILES	LANA-nucl inh	Ab BasE inh
O=C(Nc1cccc(-c2nn[nH]n2)c1)c1ccc(Br)o1	-2.1	.
O=C(CCn1ccc2cc(S(=O)(=O)N3CCCCC3)ccc21)N1CCc2ccccc2C1	/	.
COc1cc(C(=O)CSc2nccc(C)n2)cc(OC)c1OC	/	.
Cc1ccc(Cn2nc(C)c3cc(C(=O)NC4=NCCS4)sc32)cc1	/	.
N#C/C(=C\C=C\c1ccco1)C(N)=S	.	33
Clc1ccc2c(c1)NNc1nncn1-2	.	.
COc1ccc(-c2cc(-c3ccco3)nn2-c2nc(-c3ccc(Cl)cc3)cs2)cc1	/	.
Cn1c(=O)c2c(SCC(=O)Nc3ccccc3C(F)(F)F)ccnc2n(C)c1=O	-2.1	.
S=c1[nH]nc(CCCOc2ccc(Cl)cc2Cl)o1	.	.
COC(=O)c1ccc(CSc2nnc(-c3ccco3)n2C)o1	/	.
CCCCNC(=O)c1ccc2c(c1)NC(=O)C(C)N2 (stereo not drawn)	-3.2	.
CC(C)CCn1cnc2c1c(=O)n(CC(=O)N1c3ccccc3NC(=O)C1(C)C)c(=O)n2Cc1ccccc1	/	.
S=C(NCc1ccco1)Nc1ccn(C23CC4CC(CC(C4)C2)C3)n1	.	.
CCOc1cc2c(cc1C(=O)O)OC(C)C2 (stereo not drawn)	/	.
CC1=C(C(=O)Nn2cnc3cccc(F)c3c2=N)Sc2ccccc2N1	/	36
CC1=C(C(=O)OCc2ccccc2)C(c2ccccc2)N(C)C(=O)N1C (stereo not drawn)	.	.
Cn1nc(C(=O)N(CCCN2CCOCC2)Cc2ccco2)c2c1-c1ccccc1SC2	.	.
c1nncn1/N=C1/CCCc2nonc21	.	.
Cn1c(N)c(C(=S)NC(=O)c2cccs2)c(=O)n(C)c1=O	/	.
CC(=O)OCCNc1cc(Cl)c2noc3c2c1C(=O)c1ccccc1-3	-3.7	.
CCOC(=O)c1cc(-c2ccc(N(CC)CC)cc2)no1	-4.8	.
CCOC(=O)Cn1nnnc1C(CC)N(Cc1cccnc1)Cc1cc2cc(C)ccc2[nH]c1=O (stereo not drawn)	.	.
Cc1noc(C)c1COC(=O)C1CSC2(C)CCC(=O)N12 (stereo not drawn)	/	.
CCn1c(=O)cc(OCC(=O)Nc2cccnc2)c2ccccc21	.	25
CCOC(=O)C1C(=O)N(C(=O)c2cncc(Br)c2)CC1c1ccccc1 (stereo not drawn)	.	.
SMILES	LANA-nucl inh	Ab BasE inh
CCCN1CC=C2C(C#N)=C(N)C(C#N)(C#N)C(c3ccc(F)cc3F)C2C1 (stereo not drawn)	-4.5	.
CCNC(=S)N1CCN(S(=O)(=O)c2ccc(Cl)cc2)CC1	-2.2	.
COCCNC(=O)c1cc(Br)cs1	.	.
CCSc1nnc(SCC(=O)c2c[nH]c3ccccc23)s1	/	.
O=c1ccc(-c2ccccc2)nn1Cc1ccncc1	.	77
Cc1cc2c(n1-c1ccc(C(=O)NCCc3cccs3)cc1)CCCC2	.	.
O=C(/C=C/c1cn(-c2ccccc2)nc1-c1cc2ccccc2o1)OCC(=O)c1ccc[nH]1	/	.
O=C(Nc1ccc(N2CCOCC2)cc1Cl)C1CCN(C(=O)OCc2ccccc2)CC1	/	.
